According to paper PMC5351328 (Clinical and Translational Science, 2016):

Assays:
[1] = cited from earlier work
[2] = system: I-FABP, flagellin, LBP, sCD14; type: in vivo, human; conditions: within each group
Outline: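 Participants with mild or moderate hepatic impairment and matched normal-function controls received a single-tablet 150 mg oral test compound, dosed over 14 days. I-FABP, flagellin, LBP and sCD14 were quantified by ELISA, following kit instructions, in plasma from Day 1 (predose), Day 7 and Day 14. Results were summarised by day as medians, IQR and change from baseline, using Wilcoxon tests.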

CCCCOCCOc1ccc(-c2ccc3c(c2)/C=C(/C(=O)Nc2ccc([S@@+]([O-])Cc4cncn4CCC)cc2)CCCN3CC(C)C)cc1 [cenicriviroc]
APRI, FIB-4 and enhanced liver fibrosis score ([1]; HIV-infected participants): decreases | sCD14 levels ([1]; HIV-positive participants (Study 202)): decreased | I-FABP change during treatment [2]: None of these markers changed significantly | LBP change during treatment [2]: None of these markers changed significantly | flagellin change during treatment [2]: None of these markers changed significantly | sCD14 change during treatment [2]: None of these markers changed significantly
